According to ChEMBL document CHEMBL1137736, “Substituted quinolinyl chalcones and quinolinyl pyrimidines as a new class of anti-infective agents” (Eur J Med Chem, 2009):
In brackets after ≈: the same amount, converted by molar mass. Activity calls are given as the source filed them. The rule behind the calls is not given here.

Tests used:
[1] = tested on: Mycobacterium tuberculosis; assay: Antitubercular activity against Mycobacterium tuberculosis H37Rv after 4 weeks by serial twofold dilution method; type: functional
Method in brief: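 Serial twofold dilutions of a 1.0 mg/mL DMSO stock were incorporated into Middlebrook 7H10 agar slants with OADC. H37Rv grown on Lowenstein–Jensen medium was harvested in N-saline with 0.05% Tween-80 and dispersed with glass beads into a single-cell suspension. The working inoculum was 2 107 cfu/mL. MIC was the lowest concentration giving complete growth inhibition.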

[2] = tested on: Plasmodium falciparum; assay: Antimalarial activity as inhibition of schizont maturation against Plasmodium falciparum NF54 after 36 - 40 hrs; type: functional
Method in brief: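 P. falciparum NF-54 kept in RPMI-1640 with 25 mM HEPES, 1% D-glucose, 0.23% sodium bicarbonate and 10% heat-inactivated human serum. Compounds tested in duplicate at 0.25–[…] in 96-well microassay with parasitized cells, 37 C, candle jar, 36–40 h. Giemsa-stained smears scored for ring maturation to schizonts. MIC is lowest concentration blocking complete schizont maturation.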

[3] = tested on: Vero; assay: Cytotoxicity against african green monkey Vero cells after 24 hrs by MTS assay; type: cell-based; settings: chlorocebus sabaeus
Method in brief: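 VERO cells seeded at 10^4 cells/well in MEM with antibiotics and 10% FBS, incubated 24 h (37 C, 5% CO2). Medium then replaced by 5% FBS, antibiotic-free medium with compound or DMSO for 24 h. MTS added and A490 read after 2 h, with DMSO wells as 100% survival. Toxic means 50% inhibition at 10-fold the MIC.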

[4] = Cytotoxicity against mouse BMDM cells after 5 days by MTS assay; type: cell-based; settings: 120 h
Method in brief: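 Mouse bone-marrow-derived macrophages plated at 10^5 cells/well in DMEM with antibiotics, 10% FBS, 15% (v/v) L-929 conditioned supernatant and non-essential amino acids. After compound exposure, incubated 5 days at 37 C, 5% CO2. MTS added and A490 read after 2 h, with DMSO wells as 100% survival. Toxic means 50% inhibition at 10-fold the MIC.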

| SMILES | MIC [1] | MIC [2] | MIC ([1]; 672 h) | Activity [3] | Activity [4] |
| --- | --- | --- | --- | --- | --- |
| Nc1nc(-c2ccc(Nc3ccnc4cc(Cl)ccc34)cc2)cc(-c2cccnc2)n1 | inactive | 1 µg/mL (≈ 2.35 µM) |  |  |  |
| CCN(CC)CCCC(C)Nc1ccnc2cc(Cl)ccc12 (stereo unspecified) [CHLOROQUINE] |  | 0.125 µg/mL (≈ 0.391 µM) |  |  |  |
| COc1cc(-c2cc(-c3ccc(Nc4ccnc5cc(Cl)ccc45)cc3)nc(N)n2)cc(OC)c1OC |  | inactive | 12.5 µg/mL (≈ 24.3 µM) |  |  |
| COc1ccc(-c2cc(-c3ccc(Nc4ccnc5cc(Cl)ccc45)cc3)nc(N)n2)cc1 | inactive | 2 µg/mL (≈ 4.41 µM) |  |  |  |
| CSc1ccc(-c2cc(-c3ccc(Nc4ccnc5cc(Cl)ccc45)cc3)nc(N)n2)cc1 | inactive | 1 µg/mL (≈ 2.13 µM) |  |  |  |
| O=C(/C=C/c1ccc(Cl)cc1)c1ccc(Nc2ccnc3cc(Cl)ccc23)cc1 |  | inactive | 6.25 µg/mL (≈ 14.9 µM) |  |  |
| NC(=O)c1cnccn1 [PYRAZINAMIDE] |  |  | 50 µg/mL (≈ 406 µM) | Non-toxic | Non-toxic |
| CC(C)c1ccc(-c2cc(-c3ccc(Nc4ccnc5cc(Cl)ccc45)cc3)nc(N)n2)cc1 |  | 1 µg/mL (≈ 2.15 µM) | 6.25 µg/mL (≈ 13.4 µM) |  |  |
| COc1cccc(/C=C/C(=O)c2ccc(Nc3ccnc4cc(Cl)ccc34)cc2)c1OC |  | inactive | 3.12 µg/mL (≈ 7.01 µM) | Non-toxic | Non-toxic |
| Nc1nc(-c2ccc(Nc3ccnc4cc(Cl)ccc34)cc2)cc(-c2ccco2)n1 |  | inactive | 12.5 µg/mL (≈ 30.2 µM) |  |  |
| COc1ccc(OC)c(/C=C/C(=O)c2ccc(Nc3ccnc4cc(Cl)ccc34)cc2)c1 |  | inactive | 3.12 µg/mL (≈ 7.01 µM) | Non-toxic | Non-toxic |
